Assay results taken from ChEMBL document CHEMBL5058577, “EUbOPEN Chemogenomics Library 2 (Multiplex)” (2022).

System: U2OS
Assay: Multiplex assay against U2OS
Type: toxicity, cell-based
Conditions: human
Procedure, shortened: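 Four dyes were applied at seeding to live cells: Hoechst33342, BioTracker Green Microtubule Cytoskeleton Dye, MitoTracker Red and Annexin V Alexa Fluor 680. Imaging after compound addition used a CQ1 microscope at 37°C and 5% CO2. CellPathfinder machine-learning gating then sorted cells into Hoechst high-intensity objects or normal cells, normal cells into healthy, pyknosed or fragmented nuclei, and pyknosed cells into mitotic or apoptotic, with tubulin, mitochondrial-mass and membrane-permeability phenotypes given as per cents of healthy-nucleus cells.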

[1] = 12 h, 1 µM, compound concentration 1 uM, replicate 1
[2] = 12 h, 1 µM, compound concentration 1 uM, replicate 2
[3] = 12 h, 10 µM, compound concentration 10 uM, replicate 1
[4] = 12 h, 10 µM, compound concentration 10 uM, replicate 2
[5] = 24 h, 1 µM, compound concentration 1 uM, replicate 1
[6] = 24 h, 1 µM, compound concentration 1 uM, replicate 2
[7] = 24 h, 10 µM, compound concentration 10 uM, replicate 1
[8] = 24 h, 10 µM, compound concentration 10 uM, replicate 2
[9] = 48 h, 1 µM, compound concentration 1 uM, replicate 1
[10] = 48 h, 1 µM, compound concentration 1 uM, replicate 2
[11] = 48 h, 10 µM, compound concentration 10 uM, replicate 1
[12] = 48 h, 10 µM, compound concentration 10 uM, replicate 2

## CCCCCC(O)/C=C/[C@H]1C(=O)CC(O)C1C/C=C\CCCC(=O)O (stereo partly specified)
[1]
  Population Apoptotic (%): 60%
  Population Fragmented Nuclei (%): 28%
  Population Healthy Nuclei (%): 59%
  Population Hoechst High Intensity Objects (%): 1%
  Population Membrane Permeable-Phenotype (%): 5%
  Population Mitochondria Different-Phenotype (%): 4%
  Population Mitotic Cells (%): 40%
  Population Normal (%): 98%
  Population Pyknosed Nuclei (%): 12%
  Population Tubulin-Different-Phenotype (%): 4%
  Total Cell Count: 203
[2]
  Population Apoptotic (%): 88%
  Population Fragmented Nuclei (%): 15%
  Population Healthy Nuclei (%): 76%
  Population Hoechst High Intensity Objects (%): 0%
  Population Membrane Permeable-Phenotype (%): 8%
  Population Mitochondria Different-Phenotype (%): 6%
  Population Mitotic Cells (%): 11%
  Population Normal (%): 99%
  Population Pyknosed Nuclei (%): 8%
  Population Tubulin-Different-Phenotype (%): 8%
  Total Cell Count: 113
[3]
  Population Apoptotic (%): 71%
  Population Fragmented Nuclei (%): 23%
  Population Healthy Nuclei (%): 69%
  Population Hoechst High Intensity Objects (%): 2%
  Population Membrane Permeable-Phenotype (%): 8%
  Population Mitochondria Different-Phenotype (%): 3%
  Population Mitotic Cells (%): 28%
  Population Normal (%): 97%
  Population Pyknosed Nuclei (%): 7%
  Population Tubulin-Different-Phenotype (%): 5%
  Total Cell Count: 190
[4]
  Population Apoptotic (%): 66%
  Population Fragmented Nuclei (%): 16%
  Population Healthy Nuclei (%): 73%
  Population Membrane Permeable-Phenotype (%): 10%
  Population Mitochondria Different-Phenotype (%): 2%
  Population Mitotic Cells (%): 33%
  Population Pyknosed Nuclei (%): 9%
  Population Tubulin-Different-Phenotype (%): 4%
  Total Cell Count: 94
[5]
  Population Apoptotic (%): 86%
  Population Fragmented Nuclei (%): 27%
  Population Healthy Nuclei (%): 63%
  Population Hoechst High Intensity Objects (%): 2%
  Population Membrane Permeable-Phenotype (%): 3%
  Population Mitochondria Different-Phenotype (%): 0%
  Population Mitotic Cells (%): 13%
  Population Normal (%): 98%
  Population Pyknosed Nuclei (%): 8%
  Population Tubulin-Different-Phenotype (%): 1%
  Total Cell Count: 250
[6]
  Population Apoptotic (%): 90%
  Population Fragmented Nuclei (%): 16%
  Population Healthy Nuclei (%): 74%
  Population Hoechst High Intensity Objects (%): 0%
  Population Membrane Permeable-Phenotype (%): 5%
  Population Mitochondria Different-Phenotype (%): 7%
  Population Mitotic Cells (%): 9%
  Population Normal (%): 99%
  Population Tubulin-Different-Phenotype (%): 4%
  Total Cell Count: 131
[7]
  Population Apoptotic (%): 100%
  Population Fragmented Nuclei (%): 23%
  Population Healthy Nuclei (%): 66%
  Population Hoechst High Intensity Objects (%): 1%
  Population Membrane Permeable-Phenotype (%): 6%
  Population Mitochondria Different-Phenotype (%): 4%
  Population Mitotic Cells (%): 0%
  Population Normal (%): 98%
  Population Pyknosed Nuclei (%): 9%
  Population Tubulin-Different-Phenotype (%): 4%
  Total Cell Count: 216
[8]
  Population Apoptotic (%): 90%
  Population Fragmented Nuclei (%): 16%
  Population Healthy Nuclei (%): 74%
  Population Hoechst High Intensity Objects (%): 2%
  Population Membrane Permeable-Phenotype (%): 5%
  Population Mitochondria Different-Phenotype (%): 1%
  Population Mitotic Cells (%): 10%
  Population Normal (%): 97%
  Population Pyknosed Nuclei (%): 8%
  Population Tubulin-Different-Phenotype (%): 2%
  Total Cell Count: 118
[9]
  Population Apoptotic (%): 89%
  Population Fragmented Nuclei (%): 19%
  Population Healthy Nuclei (%): 71%
  Population Hoechst High Intensity Objects (%): 2%
  Population Membrane Permeable-Phenotype (%): 4%
  Population Mitochondria Different-Phenotype (%): 3%
  Population Mitotic Cells (%): 10%
  Population Normal (%): 97%
  Population Pyknosed Nuclei (%): 8%
  Population Tubulin-Different-Phenotype (%): 2%
  Total Cell Count: 334
[10]
  Population Apoptotic (%): 100%
  Population Fragmented Nuclei (%): 13%
  Population Healthy Nuclei (%): 79%
  Population Membrane Permeable-Phenotype (%): 5%
  Population Mitochondria Different-Phenotype (%): 4%
  Population Mitotic Cells (%): 0%
  Population Pyknosed Nuclei (%): 7%
  Population Tubulin-Different-Phenotype (%): 3%
  Total Cell Count: 189
[11]
  Population Apoptotic (%): 89%
  Population Fragmented Nuclei (%): 23%
  Population Healthy Nuclei (%): 67%
  Population Hoechst High Intensity Objects (%): 3%
  Population Membrane Permeable-Phenotype (%): 6%
  Population Mitochondria Different-Phenotype (%): 3%
  Population Mitotic Cells (%): 10%
  Population Normal (%): 96%
  Population Pyknosed Nuclei (%): 9%
  Population Tubulin-Different-Phenotype (%): 4%
  Total Cell Count: 302
[12]
  Population Apoptotic (%): 100%
  Population Fragmented Nuclei (%): 21%
  Population Healthy Nuclei (%): 70%
  Population Hoechst High Intensity Objects (%): 2%
  Population Membrane Permeable-Phenotype (%): 7%
  Population Mitotic Cells (%): 0%
  Population Normal (%): 97%
  Population Pyknosed Nuclei (%): 7%
  Population Tubulin-Different-Phenotype (%): 3%
  Total Cell Count: 161
